The record followed here is ChEMBL document CHEMBL1681759, “Synthesis and biological evaluation of benzimidazole-5-carbohydrazide derivatives as antimalarial, cytotoxic and antitubercular agents” (Bioorg Med Chem, 2011).

Usually GI50 stands for the concentration that inhibits growth by half. Broadly, the IC50 is the concentration that inhibits the measured activity by half. For orientation: MIC means the smallest concentration in the dilution series that meets the test's criterion for growth inhibition. One may read the inhibition as the percentage by which the read-out fell short of the control. A word on the inhibition in vivo: it is the percentage by which the read-out fell short of the control.

Structures are written as SMILES. Values after ≈ are worked out from the molar mass of the structure shown.

One data set deals with MCF7. Briefly: Cytotoxicity against human MCF7 cells assessed as growth inhibition after 48 hrs by sulforhodamine B assay. Format: functional. The settings on record: MCF7, 48 h. The gist of the method:
(§1)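 Cells were exposed to serial compound dilutions in 96-well plates for 48 h at 37 °C alongside solvent controls. Growth was read colorimetrically by sulforhodamine B. GI50 is the concentration giving a 50% reduction in absorbance versus solvent-treated controls, derived by linear regression.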
A general note: The SRB assay estimates cell density from bound dye.

Data set [1] deals with Plasmodium berghei. Briefly: Antimalarial activity against chloroquine-susceptible Plasmodium berghei ANKA infected in Balb-C mouse. Format: functional, organism-based. The gist of the method: (§2)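 Balb-C mice (18–23 g, n = 6) were infected iv in the caudal vein with 10⁶ P. berghei ANKA-infected RBCs. Dosing started 2 h post-infection: 20 mg/kg ip once daily for 4 days, DMSO stock diluted in Saline-Tween 20 (2%). Chloroquine 25 mg/kg served as positive control; untreated mice were controls. Parasitemia was read on day 4 from Giemsa smears, and survival days were recorded.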

The test system of another data set is M14. Briefly: Cytotoxicity against human M14 cells assessed as growth inhibition after 48 hrs by sulforhodamine B assay. The settings on record: M14, 48 h. Format: functional. The gist of the method: as §1
A short description of data set [2]: Cytotoxicity against african green monkey Vero cells assessed as growth inhibition after 48 hrs by sulforhodamine B assay. In kind it is cell-based. The settings on record: chlorocebus sabaeus. The gist of the method: as §1
The next data set concerns K562. As to the kind of experiment: Cytotoxicity against human K562 cells assessed as growth inhibition after 48 hrs by sulforhodamine B assay. In kind it is functional. The settings on record: K562, 48 h. The gist of the method: as §1
A further data set relates to NCI-H460. As to the kind of experiment: Cytotoxicity against human H460 cells assessed as growth inhibition after 48 hrs by sulforhodamine B assay. Format: functional. The note with it: NCI-H460, 48 h. The gist of the method: as §1
For data set [3], the system named is Mycobacterium tuberculosis. As to the kind of experiment: Antimycobacterial activity against Mycobacterium tuberculosis H37Rv after 5 days by tetrazolium microplate assay. In kind it is functional. The settings on record: 120 h. The gist of the method:
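Tetrazolium microplate assay run in 7H9GC broth. DMSO stocks (4 mg/mL) were diluted to final 0.4–25 µg/mL. Isoniazid (0.125–32 µg/mL) and rifampin (0.063–16 µg/mL) were positive controls; inoculum-only and DMSO controls were included. Plates were incubated 5 days at 37 °C, then an MTT-Tween 80 mix was added and incubation continued 24 h at 37 °C. Run in triplicate. MIC = lowest concentration preventing the yellow-to-purple colour change.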

A short description of data set [4]: Inhibition of beta-hematin formation assessed as inhibition of […] polymerization at […] after 48 hrs. In kind it is functional. The gist of the method:
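Hemin chloride (50 µL, 4 mM in DMSO) was mixed in triplicate with compound in DMSO; water or DMSO served as controls. Reaction was started with acetate buffer (0.2 M, pH 4.4) and run 37 °C for 48 h. The pellet was DMSO-washed twice, dissolved in 0.2 N NaOH, diluted 1:2 in 0.1 N NaOH, and read at 405 nm as % inhibition of FP polymerization.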

In data set [5] the test system is Plasmodium berghei. As to the kind of experiment: Antimalarial activity against chloroquine-susceptible Plasmodium berghei ANKA infected in Balb-C mouse assessed as inhibition parasitemia at 20 mg/kg, ip qd for 4 days […]. In kind it is functional. The note with it: 96 h, route intraperitoneal. The gist of the method: as §2
The next data set concerns HT-29. As to the kind of experiment: Cytotoxicity against human HT-29 cells assessed as growth inhibition after 48 hrs by sulforhodamine B assay. In kind it is functional. The settings on record: HT-29, 48 h. The gist of the method:
as §1

A further data set deals with DU-145. As to the kind of experiment: Cytotoxicity against human DU145 cells assessed as growth inhibition after 48 hrs by sulforhodamine B assay. Format: functional. The note with it: DU-145, 48 h. The gist of the method:
as §1

Data set [6] concerns Plasmodium berghei. As to the kind of experiment: Antimalarial activity against chloroquine-susceptible Plasmodium berghei ANKA infected in Balb-C mouse assessed as mouse survival days at 20 mg/kg, ip qd for 4 days […] relative to untreated control. In kind it is functional. The note with it: route intraperitoneal.
Data set [7] is described as follows: Cytotoxicity against mouse 3T3 cells assessed as growth inhibition after 48 hrs by sulforhodamine B assay. In kind it is cell-based. The settings on record: NIH3T3 cells. The gist of the method:
as §1

The subject of data set [8] is Plasmodium berghei. As to the kind of experiment: Antimalarial activity against chloroquine-susceptible Plasmodium berghei ANKA assessed as inhibition of trophozoite extract-mediated mouse hemoglobin hydrolysis at 10 mM after 18 hrs by SDS-PAGE. In kind it is functional. The gist of the method: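 Trophozoite extract came from P. berghei-infected mouse blood at 30–50% parasitemia: RBCs percoll-purified (80–70%), saponin-lysed, then freeze–thawed three times. Substrate was native haemoglobin from uninfected mouse erythrocytes lysed in water. The mix held GSH and acetate buffer (0.2 M, pH 5.4). Compound was added in DMSO and incubated 37 °C, 18 h. Reactions were stopped with reduced sample buffer.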

For `COc1cccc(C(=O)NNC(=O)c2ccc3[nH]c(-c4ccc([N+](=O)[O-])o4)nc3c2)c1`, the GI50 in the data set on MCF7 turned out to be 15.6 µg/mL (≈ 37.1 µM); with M14, 7.81 µg/mL (≈ 18.5 µM); in the data set on K562, 15.6 µg/mL (≈ 37.1 µM); in the data set with NCI-H460, 62.5 µg/mL (≈ 148 µM); in the data set on HT-29 it was 31.2 µg/mL (≈ 74.2 µM); with DU-145, 15.6 µg/mL (≈ 37.1 µM). This molecule also displayed an IC50 in the data set with Plasmodium berghei [1] of 13.1 µM. For the same molecule, the GI50 at 48 h in data set [2] is 31.2 µg/mL (≈ 74.2 µM); in [7], 15.6 µg/mL (≈ 37.1 µM). In addition, the MIC in [3] turned out to be 25 µg/mL (≈ 59.3 µM). Moreover, the inhibition in [4] was found to be 72.4%. In addition, the inhibition in vivo at 20 mg/kg with Plasmodium berghei [5] is 5.98%. Moreover, in the data set with Plasmodium berghei [6], the Survival turned out to be 11.8 days. Also, the inhibition at 10000 µM with Plasmodium berghei [8] came to 2.82%.
In the case of `O=C(O)c1ccc2[nH]c(-c3ccc([N+](=O)[O-])o3)nc2c1`, the GI50 was greater than 250 µg/mL with MCF7; 250 µg/mL (≈ 915 µM) in the data set with M14; 250 µg/mL (≈ 915 µM) in the data set on K562; 125 µg/mL (≈ 458 µM) in the data set with NCI-H460; 250 µg/mL (≈ 915 µM) with HT-29; 125 µg/mL (≈ 458 µM) with DU-145. In addition, it took 8.43 µM to reach half-maximal inhibition with Plasmodium berghei [1] (IC50). For the same molecule, the GI50 at 48 h in data set [2] was greater than 250 µg/mL; in [7], 62.5 µg/mL (≈ 229 µM). Besides, the MIC in data set [3] is greater than 25 µg/mL. In addition, the inhibition in data set [4] amounted to 95.4%. Moreover, the inhibition in vivo at 20 mg/kg in the data set with Plasmodium berghei [5] was found to be 4.02%. Also, the Survival in the data set on Plasmodium berghei [6] is 17 days. For the same molecule, the inhibition at 10000 µM with Plasmodium berghei [8] is 0%.
Consider `O=C(NNC(=O)c1ccc2[nH]c(-c3ccc([N+](=O)[O-])o3)nc2c1)c1ccccc1`, for which the GI50 in the data set with MCF7 worked out at 62.5 µg/mL (≈ 160 µM); with M14, 15.6 µg/mL (≈ 39.9 µM); in the data set with K562, 15.6 µg/mL (≈ 39.9 µM); with NCI-H460 it was 62.5 µg/mL (≈ 160 µM); with HT-29 it was 31.2 µg/mL (≈ 79.9 µM); with DU-145, 15.6 µg/mL (≈ 39.9 µM). This molecule displayed an IC50 in the data set on Plasmodium berghei [1] of 10.9 µM. Besides, the GI50 at 48 h in data set [2] and in data set [7] was 31.2 µg/mL (≈ 79.9 µM) throughout. In addition, in [3], the MIC came out at 12.5 µg/mL (≈ 31.9 µM). The inhibition in data set [4] turned out to be 79.2%. Besides, in the data set on Plasmodium berghei [5], the inhibition in vivo at 20 mg/kg was determined as 10.1%. The Survival in the data set with Plasmodium berghei [6] was determined as 13.6 days. Moreover, the inhibition at 10000 µM in the data set with Plasmodium berghei [8] stood at 0%.
Take `COc1cccc(C(=O)NNC(=O)c2ccc3[nH]c(-c4ccc([N+](=O)[O-])s4)nc3c2)c1`: the GI50 was 15.6 µg/mL (≈ 35.7 µM) with MCF7; 15.6 µg/mL (≈ 35.7 µM) in the data set with M14; 15.6 µg/mL (≈ 35.7 µM) in the data set on K562; 62.5 µg/mL (≈ 143 µM) with NCI-H460; 31.2 µg/mL (≈ 71.4 µM) with HT-29; 62.5 µg/mL (≈ 143 µM) in the data set on DU-145. In the data set with Plasmodium berghei [1], this molecule came in with an IC50 of 24.5 µM. The GI50 at 48 h is greater than 250 µg/mL in [2] and 15.6 µg/mL (≈ 35.7 µM) in data set [7]. Besides, the MIC in [3] was greater than 25 µg/mL. Moreover, in data set [4], the inhibition was 61.6%. Further, the inhibition in vivo at 20 mg/kg in the data set with Plasmodium berghei [5] amounted to 24.8%. For the same molecule, the Survival in the data set on Plasmodium berghei [6] worked out at 10.6 days. The inhibition at 10000 µM with Plasmodium berghei [8] was 13.4%.
In the case of `O=CNNC(=O)c1ccc2[nH]c(-c3ccc([N+](=O)[O-])o3)nc2c1`, the GI50 came to 62.5 µg/mL (≈ 198 µM) in the data set on MCF7; 31.2 µg/mL (≈ 99.1 µM) in the data set on M14; 31.2 µg/mL (≈ 99.1 µM) in the data set on K562; 31.2 µg/mL (≈ 99.1 µM) in the data set on NCI-H460; 62.5 µg/mL (≈ 198 µM) in the data set on HT-29; 15.6 µg/mL (≈ 49.6 µM) in the data set on DU-145. Moreover, the midpoint of inhibition in the data set with Plasmodium berghei [1], the IC50, lay at 8.63 µM. Besides, the GI50 at 48 h in data set [2] and in [7] was 62.5 µg/mL (≈ 198 µM) throughout. Besides, the MIC in data set [3] is greater than 25 µg/mL. Moreover, the inhibition in data set [4] is 94%. The inhibition in vivo at 20 mg/kg with Plasmodium berghei [5] came out at 25.8%. Besides, in the data set with Plasmodium berghei [6], the Survival was determined as 8.2 days. Moreover, the inhibition at 10000 µM with Plasmodium berghei [8] came to 24.2%.
